Screening data: PubChem BioAssay, several laboratories
HCV NS3 hel inh = inhibitors of Hepatitis C virus NS3 helicase. NS3 helicase DNA unwinding, Cy5 molecular beacon fluorescence. inhibition, % at 10.9 µM. 0.56% of 290,000 active. AID 1800;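 active = inhibition above the mean of all tested compounds plus 3 SD, set per campaign, cut at about 35% in these data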;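 note: 0% = DMSO wells and 100% = thioflavine S control wells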
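Assay system – hepatitis C virus NS3 helicase domain fragment enzyme · Buffer or medium – MOPS pH 6.5, MgCl2, DTT, Tween20, BSA · Reagent – Cy5/quencher beacon DNA duplex and ATP to start · Compound – single 10.9 µM dose · Timing – 1 h at 25 °C · Technique – Cy5 beacon fluorescence read at start and 1 h · Measure – % inhibition of unwinding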
HSP90 refold inh = blocks HSP90-mediated luciferase refolding in reticulocyte lysate; Rabbit reticulocyte lysate, luciferase refolding luminescence, 3 h; inhibition, % at 5.6 µM; 0.91% of 290,000 active;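 active = inhibition above the screen-wide mean plus 3 SD, computed separately per campaign, cut at about 16% in these data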;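 note: 0% = DMSO wells and 100% = 60 µM geldanamycin wells; inhibitors lower the luminescence because luciferase stays unfolded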
HSF1 inh = HSF1 inhibition. activity change, negative = inhibition, % at 7.5 µM (by protocol). AID 2098. 0.77% of 300,000 active. NIH3T3-HGL HSE-luciferase, MG132-induced, luminescence 8 h; stronger effect = lower value;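 active = more than half of replicate wells show activity change below -50%, luminescence cut by over half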;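 note: luciferase reports HSF-1 transcriptional activity via heat shock element; 0% = median of DMSO wells and -100% = zero luminescence signal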
DNA FID counter = fluorescent intercalator displacement, NS3 helicase counter-screen. DNA fluorescent intercalator displacement, fluorescence. inhibition, % at 7.9 µM. 0.17% of 290,000 active; in the data active = inhibition above about 37%;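 note: 0% = vehicle and 100% = reference compound; higher means more ethidium bromide displaced from hairpin DNA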
HSF1 activator = increases HSF-1 driven luciferase reporter signal | activation, % at 9 µM | NIH3T3-HGL HSF-1 luciferase reporter, MG132, 8 h; 100% = twice DMSO control signal | AID 504408 | 1.7% of 300,000 active;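 active = mean replicate activation of at least 50% with a set share of replicates each reaching 50%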;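 note: 0% = median of the neutral control wells and 100% = twice that signal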
core dimer inh = HCV core protein dimerization inhibition | TR-FRET GST/Flag-core106 dimerization, 1536-well | inhibition, % at 5 µM | 0.33% of 300,000 active;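 active = inhibition above the mean of all tested compounds plus 3 SD, set per screening campaign, cut at about 45% in these data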
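test system = GST/Flag-tagged HCV core106 proteins | probe or stimulus = Eu donor and XL665 acceptor anti-tag antibodies | times = compound-protein-antibody incubation 4 h at 22.5 °C | signal = TR-FRET, excitation 340 nm, emission 617 and 671 nm | measure = percent inhibition of core106 dimerization signal | controls = wells lacking GST-core106 and wells with excess unlabelled core106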
* marks the source's active call; other numbers are inactive results. Sampled rows, rich in hits. Any-hit rate of the full collection: about 3.9%.

For Cc1[nH]n(-c2ccccc2)c(=O)c1C(c1cccc([N+](=O)[O-])c1)c1c(C)[nH]n(-c2ccccc2)c1=O the results were HCV NS3 hel inh 4.9, HSP90 refold inh 6.1, HSF1 inh 22.1, DNA FID counter -10.5, HSF1 activator 17.1 and core dimer inh 3.9.
`Cn1c(SCc2ccccc2Cl)nc2ccccc21` gave HCV NS3 hel inh -8.1, HSP90 refold inh -0.1, HSF1 inh 40.1, DNA FID counter -8.0, HSF1 activator 93.1* and core dimer inh -1.0.
CCCOc1ccc(C2/C(=C(/O)c3ccccc3)C(=O)C(=O)N2CCCN(C)C)cc1OC (stereo unspecified) was read as HCV NS3 hel inh 5.6, HSP90 refold inh -4.5, DNA FID counter -2.9 and core dimer inh 2.2.
For CC(C)(C)NC(=O)c1cccc(NC(=O)Cc2cccs2)c1 the results were HCV NS3 hel inh -3.5, HSP90 refold inh -2.7, HSF1 inh -77.5*, DNA FID counter -6.2, HSF1 activator -83.4 and core dimer inh 0.3.
Screening COC(=O)/C(=C/c1ccco1)NC(=O)c1ccccc1 returned HCV NS3 hel inh -3.5, HSP90 refold inh -4.4, HSF1 inh -4.1, DNA FID counter 0.5, HSF1 activator 6.3 and core dimer inh -13.7.
`Nc1cc(OC(=O)c2ccc(F)cc2)nn1S(=O)(=O)c1ccc(F)cc1` gave HCV NS3 hel inh -6.1, HSP90 refold inh 3.2, HSF1 inh 38.3, DNA FID counter -15.4, HSF1 activator 76.1* and core dimer inh 2.4.
`CCC1C/C(=C\c2cc(OC)c(OC)cc2OC)C(=O)/C(=C/c2cc(OC)c(OC)cc2OC)C1` (stereo unspecified) gave HCV NS3 hel inh -25.3, HSP90 refold inh 1.8, HSF1 inh -27.7, DNA FID counter -14.9, HSF1 activator -27.3 and core dimer inh 17.4.
For O=C(c1cccc(Br)c1)N1CCN(S(=O)(=O)N2CCCCCC2)CC1 the results were HCV NS3 hel inh -7.7, HSP90 refold inh -3.0, HSF1 inh -7.7, DNA FID counter -36.7, HSF1 activator -15.4 and core dimer inh 0.5.
Screening CCn1c(=O)cc(SCC(=O)N2CCOCC2)c2ccccc21 returned HCV NS3 hel inh 9.9, HSP90 refold inh 3.9, HSF1 inh 2.7, DNA FID counter -16.4, HSF1 activator 11.4 and core dimer inh 1.0.
For CCc1ccc(C2=NNC(=Nc3cccc(S(=O)(=O)N(C)C)c3)SC2)cc1 the results were HCV NS3 hel inh 10.4, HSP90 refold inh -0.6, HSF1 inh -76.5*, DNA FID counter -11.3, HSF1 activator -77.8 and core dimer inh 6.2.
Screening COc1cc(C(Nc2ccccn2)c2ccc3ccc(C)nc3c2O)cc(OC)c1O (stereo unspecified) returned HCV NS3 hel inh 13.6, HSP90 refold inh -0.2, HSF1 inh 130.5, DNA FID counter -9.4, HSF1 activator 182.9* and core dimer inh -4.6.
For Cc1cccc(NC(=O)c2onc3c2CCCC3)n1 the results were HCV NS3 hel inh -2.6, HSP90 refold inh 27.8*, HSF1 inh -20.2, DNA FID counter -1.8, HSF1 activator -14.1 and core dimer inh -2.0.
CCOC(=O)c1[nH]c2ccccc2c1NC(=S)Nc1cccc(C)c1 was read as HCV NS3 hel inh -4.6, HSP90 refold inh -5.2, HSF1 inh -7.2, DNA FID counter -1.5, HSF1 activator -13.3 and core dimer inh -7.7.
`CCCCSc1nc(C)cc(SCC(=O)N/N=C/c2cccc(OC)c2O)n1` gave HCV NS3 hel inh -11.9, HSP90 refold inh 0.3, HSF1 inh 41.9, DNA FID counter -30.3, HSF1 activator 84.1* and core dimer inh 9.8.
CCOC(=O)c1c(C)[nH]c(C(=O)COC(=O)C2(C)CC2(Cl)Cl)c1C (stereo unspecified) was read as HCV NS3 hel inh -0.2, HSP90 refold inh 1.0, HSF1 inh 21.0, DNA FID counter -17.8, HSF1 activator 55.9* and core dimer inh -11.0.
CC(C)C[C@H](NC(=O)N1CCCCCC1)C(=O)O was read as HCV NS3 hel inh -0.7, HSP90 refold inh 3.0, HSF1 inh -51.3*, DNA FID counter -4.4, HSF1 activator -62.6 and core dimer inh -3.9.
Screening O=C(Cn1nc(-c2ccccc2Cl)ccc1=O)Nc1ccc(Br)cc1 returned HCV NS3 hel inh -6.0, HSP90 refold inh 3.2, HSF1 inh -5.5, DNA FID counter -8.7, HSF1 activator -17.8 and core dimer inh 2.9.
Screening CCC/C=C(\CCC)C(NC(=O)c1ccc(C(=O)OC)cc1)c1ccc(C(=O)OC)cc1 (stereo unspecified) returned HSF1 inh -4.5, HSF1 activator -1.7 and core dimer inh 2.7.
For Cc1ccccc1Nc1nc(N)nc(COC(=O)c2ccccc2)n1 the results were HCV NS3 hel inh -13.7, HSP90 refold inh -9.2, HSF1 inh 43.6, DNA FID counter -15.9, HSF1 activator 58.2* and core dimer inh -2.6.
CCN(CC)c1ccc(/C=N/NC(=O)CNC(=O)c2ccc3c(c2)OCCO3)cc1 was read as HCV NS3 hel inh -1.2, HSP90 refold inh 1.8, HSF1 inh -2.9, DNA FID counter -27.3, HSF1 activator -19.2 and core dimer inh -15.5.
CC(C)[C@H](NC(=O)Cc1ccccc1)C(=O)OCc1cc(=O)n2c(n1)sc1ccccc12 was read as HCV NS3 hel inh 11.3, HSP90 refold inh 5.1, HSF1 inh -72.3*, DNA FID counter -9.0, HSF1 activator -78.4 and core dimer inh 45.6.
Cc1ccccc1C(=O)N1CCN(c2ccc(NC(=O)c3ccc([N+](=O)[O-])o3)cc2)CC1 was read as HCV NS3 hel inh -13.7, HSP90 refold inh 4.3, HSF1 inh 60.9, DNA FID counter -38.9, HSF1 activator 85.9* and core dimer inh -7.5.
For Cc1cc(NC(=O)CSc2nc3c(cc2C#N)CCCC3)no1 the results were HCV NS3 hel inh -8.3, HSP90 refold inh 1.2, HSF1 inh 44.7, DNA FID counter -7.7, HSF1 activator 70.8* and core dimer inh 9.9.
`Cc1ccc(OCCNC(=O)/C=C/c2ccco2)cc1C` gave HCV NS3 hel inh 7.0, HSP90 refold inh -4.4, HSF1 inh 2.8, DNA FID counter -17.4, HSF1 activator 6.9 and core dimer inh 32.0.
Screening Cc1cccc(NC(=O)c2cccc(NC(=O)Cc3cccs3)c2)c1 returned HCV NS3 hel inh 6.1, HSP90 refold inh -0.7, HSF1 inh 9.0, DNA FID counter -11.6, HSF1 activator 6.3 and core dimer inh 14.5.
`CCCNC(=O)c1ccc(N2CCC3(CC2)CC(c2cccc(Br)c2)=NO3)c(NC(=O)c2ccc(Br)cc2)c1` gave HSF1 inh -88.8*, HSF1 activator -91.0 and core dimer inh -16.9.
`O=[N+]([O-])c1ccc(Sc2cccc3cccnc23)c([N+](=O)[O-])c1` gave HCV NS3 hel inh -1.9, HSP90 refold inh 1.9, HSF1 inh -1.2, DNA FID counter -2.8, HSF1 activator 32.7 and core dimer inh 6.1.
For O=C1CN(C(=O)Cn2ncc(Cl)c(Cl)c2=O)c2ccccc2N1 the results were HCV NS3 hel inh -3.5, HSP90 refold inh 2.0, HSF1 inh 35.9, DNA FID counter -1.7 and HSF1 activator 34.3.
